Assay results published in ChEMBL document CHEMBL3414463, “Discovery of potent and selective 8-fluorotriazolopyridine c-Met inhibitors” (J Med Chem, 2015).

Experiments:
Liver microsome [1] = experiment: Drug level in rat liver microsomes treated with 5-(8-Fluoro-3-(1-(3-methoxyquinolin-6-yl)ethyl)[1,2,4]-triazolo[4,3-a]pyridin-6-yl)-3-methylisoxazole assessed as compound formation in presence of NADPH by LC-MS/MS method; type: ADME
Procedure, shortened: (§1)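 Compound incubated with NADPH in mouse, rat, dog, monkey or human liver microsomes. Metabolites were identified by accurate mass spectrometry and MS/MS, and selected ion chromatograms were used to build metabolite profiles.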

Liver microsome [2] = experiment: Drug level in dog liver microsomes treated with 5-(8-Fluoro-3-(1-(3-methoxyquinolin-6-yl)ethyl)[1,2,4]-triazolo[4,3-a]pyridin-6-yl)-3-methylisoxazole assessed as compound formation in presence of NADPH by LC-MS/MS method; type: ADME, Canis lupus familiaris; procedure, shortened: as §1
[3] = Drug level in mouse liver microsomes treated with 5-(8-Fluoro-3-(1-(3-methoxyquinolin-6-yl)ethyl)[1,2,4]-triazolo[4,3-a]pyridin-6-yl)-3-methylisoxazole assessed as compound formation in presence of NADPH by LC-MS/MS method; type: ADME; procedure, shortened: as §1
[4] = Drug level in monkey liver microsomes treated with 5-(8-Fluoro-3-(1-(3-(2-methoxyethoxy)quinolin-6-yl)ethyl)-[1,2,4]triazolo[4,3-a]pyridin-6-yl)-3-methylisoxazole assessed as compound formation in presence of NADPH by LC-MS/MS method; type: ADME, Macaca mulatta; details: rhesus monkey; procedure, shortened: as §1
Liver microsome [5] = experiment: Drug level in rat liver microsomes treated with 5-(8-Fluoro-3-(1-(3-(2-methoxyethoxy)quinolin-6-yl)ethyl)-[1,2,4]triazolo[4,3-a]pyridin-6-yl)-3-methylisoxazole assessed as compound formation in presence of NADPH by LC-MS/MS method; type: ADME; procedure, shortened: as §1
Liver microsome [6] = experiment: Drug level in dog liver microsomes treated with 5-(8-Fluoro-3-(1-(3-(2-methoxyethoxy)quinolin-6-yl)ethyl)-[1,2,4]triazolo[4,3-a]pyridin-6-yl)-3-methylisoxazole assessed as compound formation in presence of NADPH by LC-MS/MS method; type: ADME, Canis lupus familiaris; procedure, shortened: as §1
[7] = Drug level in mouse liver microsomes treated with 5-(8-Fluoro-3-(1-(3-(2-methoxyethoxy)quinolin-6-yl)ethyl)-[1,2,4]triazolo[4,3-a]pyridin-6-yl)-3-methylisoxazole assessed as compound formation in presence of NADPH by LC-MS/MS method; type: ADME; procedure, shortened: as §1
Liver microsome [8] = experiment: Drug level in human liver microsomes treated with 5-(8-Fluoro-3-(1-(3-(2-methoxyethoxy)quinolin-6-yl)ethyl)-[1,2,4]triazolo[4,3-a]pyridin-6-yl)-3-methylisoxazole assessed as compound formation in presence of NADPH by LC-MS/MS method; type: ADME; procedure, shortened: as §1
[9] = Drug level in monkey liver microsomes treated with 5-(8-Fluoro-3-(1-(3-methoxyquinolin-6-yl)ethyl)[1,2,4]-triazolo[4,3-a]pyridin-6-yl)-3-methylisoxazole assessed as compound formation in presence of NADPH by LC-MS/MS method; type: ADME, Macaca mulatta; details: rhesus monkey; procedure, shortened: as §1
Liver microsome [10] = experiment: Drug level in human liver microsomes treated with 5-(8-Fluoro-3-(1-(3-methoxyquinolin-6-yl)ethyl)[1,2,4]-triazolo[4,3-a]pyridin-6-yl)-3-methylisoxazole assessed as compound formation in presence of NADPH by LC-MS/MS method; type: ADME; procedure, shortened: as §1

Measured: Drug metabolism

COc1cnc2ccc([C@H](C)c3nnc4c(F)cc(-c5cc(CO)no5)cn34)cc2c1
metabolite_detected: Liver microsome [1] | Liver microsome [2] | [3]

Cc1cc(-c2cc(F)c3nnc([C@@H](C)c4ccc5ncc(OCCO)cc5c4)n3c2)on1
metabolite_detected: [4] | Liver microsome [5] | Liver microsome [6] | [7] | Liver microsome [8]

Cc1cc(-c2cc(F)c3nnc([C@@H](C)c4ccc5ncc(OCC(=O)O)cc5c4)n3c2)on1
metabolite_detected: [4] | Liver microsome [5] | Liver microsome [6] | [7] | Liver microsome [8]

COc1cnc2ccc([C@H](CO)c3nnc4c(F)cc(-c5cc(C)no5)cn34)cc2c1
metabolite_detected: [9] | Liver microsome [10]
